Source: PubChem BioAssay
Rows were chosen to be rich in hits. Some 2.5% of all compounds tested hit in one or more screens of this group.
NTR1 ag = agonists of human neurotensin receptor NTR1. P30989. NTR1-U2OS beta-arrestin-GFP spot imaging, agonist mode. activation, % at 20 µM. 330,000 tested, 0.17% active. AID 493036;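 active = activation at or above 40% of the spot to cytoplasm intensity ratio, with at least 20 cells analyzed; inconclusive = wells under 20 cells, flagged as cytotoxic or low count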
Target sequence (P30989 whole entry, looked up): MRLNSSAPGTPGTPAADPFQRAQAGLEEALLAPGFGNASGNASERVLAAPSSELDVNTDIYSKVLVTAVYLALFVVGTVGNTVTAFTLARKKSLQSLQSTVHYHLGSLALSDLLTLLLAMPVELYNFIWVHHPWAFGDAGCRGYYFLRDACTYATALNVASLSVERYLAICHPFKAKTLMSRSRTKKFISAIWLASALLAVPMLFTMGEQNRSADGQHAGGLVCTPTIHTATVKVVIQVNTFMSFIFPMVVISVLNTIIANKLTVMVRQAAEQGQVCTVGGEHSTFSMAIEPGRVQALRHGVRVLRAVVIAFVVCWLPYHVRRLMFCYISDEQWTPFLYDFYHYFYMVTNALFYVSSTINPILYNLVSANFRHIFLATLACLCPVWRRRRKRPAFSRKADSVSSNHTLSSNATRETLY
sPLA2-III inh = Blocks human group III sPLA2 activity; 370,000 tested, 0.56% active; Q9NZ20; QFRET BODIPY PC-A2 liposome hydrolysis, fluorescence; inhibition, % at 12.2 µM;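 active = inhibition above mean plus 3 SD of compounds lying within the high and low control bounds, cut at about 19% in these data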
MC4R antagonist = antagonists of human melanocortin 4 receptor (MC4R); inhibition, % at 6.5 µM; AID 540295; 360,000 tested, 0.48% active; MC4R-expressing cells, MTII-stimulated cAMP, LANCE TR-FRET;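 active = inhibition above its plate's cutoff, the mean of tested wells on that plate plus 3 SD, cut at about 29% in these data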
Target sequence (P32245 whole entry, looked up): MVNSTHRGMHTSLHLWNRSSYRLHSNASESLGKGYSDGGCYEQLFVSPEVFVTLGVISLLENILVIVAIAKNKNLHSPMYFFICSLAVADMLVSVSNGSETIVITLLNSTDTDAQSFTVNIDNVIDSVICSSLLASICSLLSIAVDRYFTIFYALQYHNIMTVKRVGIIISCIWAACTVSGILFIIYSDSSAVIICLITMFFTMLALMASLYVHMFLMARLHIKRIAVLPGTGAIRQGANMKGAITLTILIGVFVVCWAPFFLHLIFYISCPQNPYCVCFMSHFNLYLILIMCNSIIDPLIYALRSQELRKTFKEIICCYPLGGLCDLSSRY
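Test system: U2OS cells stably expressing human melanocortin 4 receptor (MC4R); also added: Melanotan II challenge; compound: 6.5 µM single dose; timing: 30-min compound preincubation, 1-h Melanotan II challenge, 1-h detection, room temperature; signal: Eu-cAMP/anti-cAMP TR-FRET, emission 671 nm; repeats: one well per compound, no replicates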
Granule exo inh = lytic granule exocytosis inhibition; TALL-104 LAMP-1 surface exposure, flow cytometry; cells stimulated with thapsigargin and PMA; inhibition, % at 10 µM; 360,000 tested, 0.66% active; AID 651702;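 active = inhibition above about 55%, limit read from the data; inconclusive = no clear call, values can overlap the other calls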
MC4R ag barr = human MC4R agonism via beta-arrestin; activation, % at 8.9 µM; P32245; AID 540308; 360,000 tested, 0.98% active; U2OS MC4R beta-arrestin complementation, luminescence; percent of melanotan II response, DMSO zero;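 active = activation above a per-plate cutoff, the mean activation of sample wells on that plate plus 3 SD, cut at about 8% in these data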
A1 inh = inhibitors of the anti-apoptotic protein A1, read as caspase activation; MEF A1-2A-BIM cells, Caspase-Glo 3/7 luminescence, 3 h; percent of clofoctol response, vehicle zero; caspase activation, % (concentration not given with the values); 330,000 tested, 0.066% active;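 active = over half of replicate activation scores above 10%, or exactly half above 10 with the replicate mean above 10; inconclusive = replicate mean below 10 yet half the replicates above 10; inactive = over half of replicates below 10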
MC4R barr ag = human MC4R beta-arrestin agonism confirmation | shares compounds with MC4R ag barr | U2OS MC4R beta-arrestin recruitment, luminescence; scaled DMSO 0%, Melanotan II 100% | activation, % at 8.9 µM | 2,400 tested, 31% active;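 active = mean activation across replicates above the hit cutoff set in the earlier primary screen, cut at about 8% in these data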
MOR DOR agonist = activates mu-delta opioid heterodimer, MC4R agonist counter-screen; 2,400 tested, 5.8% active; U2OS PathHunter beta-arrestin, beta-gal luminescence; percent of deltorphin B response, DMSO zero; shares compounds with MC4R ag barr; activation, % at 9.2 µM;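 active = mean activation across replicates exceeds the hit threshold derived in the earlier primary screen, cut at about 18% in these data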
Of the large screens only hits and unclear results are named; the others gave an inactive call (follow-up assays come after a bar, where shown).

N#Cc1cc(-c2ccc(Cl)cc2)cnc1Sc1ccc(F)cc1	MC4R ag barr 18 | MC4R barr ag inactive | MOR DOR agonist inactive
COc1ccc(OC)c(NC(=O)c2cc3c(Cl)nc4ccccc4c3s2)c1	MC4R ag barr 28, A1 inh inconclusive | MC4R barr ag inactive | MOR DOR agonist 19
CCOC(=O)[C@@]12CCCC3=C1N(CCC3)C(=O)[C@H]2CC(=O)N1CCN(C(=O)C2CC2)CC1	none (no result: NTR1 ag, MC4R antagonist, Granule exo inh, MC4R ag barr, A1 inh)
CC1(C)CCc2cc(-c3ccnc(=S)[nH]3)ccc2O1	A1 inh inconclusive
Cc1sc2nc(C)n(/N=C/c3ccccc3O)c(=O)c2c1C	MC4R ag barr 13 | MC4R barr ag inactive | MOR DOR agonist inactive
O=C1COc2ccc(C(=O)COC(=O)CCSc3ccc(Cl)cc3)cc2N1	MC4R ag barr 19 | MC4R barr ag inactive | MOR DOR agonist inactive
COC(=O)c1ccc(CSc2nnc(NC(=O)c3cc4c(s3)CCCC4)s2)cc1	MC4R ag barr 18 | MC4R barr ag inactive | MOR DOR agonist inactive
COc1ccc(CN2CCn3ncc(C(=O)Nc4cc(C)cc(C)c4)c3C2=O)cc1	MC4R ag barr 32 | MC4R barr ag inactive | MOR DOR agonist inactive
CCOc1ccccc1C(=O)Nc1ccc2nc(N3CCN(c4ncccn4)CC3)cc(C)c2c1	none (no result: sPLA2-III inh, MC4R antagonist, Granule exo inh, MC4R ag barr)
CCOc1ccc(CN(C(=O)c2oc3ccccc3c2C)C2CCS(=O)(=O)C2)cc1 (stereo not given)	none
CC(=O)Nc1cc(-c2cccc(C(=O)N(C)C)c2)cn2c(-c3ccc(C(C)=O)cc3)cnc12	MC4R ag barr 11 (no result: NTR1 ag, A1 inh) | MC4R barr ag inactive | MOR DOR agonist inactive
CC1CCc2sc(C(=O)Nc3nnc(SCc4ccc(F)cc4)s3)cc2C1 (stereo not given)	MC4R ag barr 33 | MC4R barr ag 12 | MOR DOR agonist inactive
CC1C=CCC2C(=O)N(c3cccc(C(=O)Nc4ccc(F)cc4)c3)C(=O)C12 (stereo not given)	none
Cc1ccccc1CS(=O)(=O)CCC(=O)NCc1ccc(F)cc1Cl	none
C[C@H]1[C@@H]2C[C@@]3(O[C@H](c4ccccn4)N=C3C[C@@H]1c1ccccc1)N(Cc1ccncc1)C2=O	none (no result: NTR1 ag, MC4R antagonist, Granule exo inh, MC4R ag barr, A1 inh)
CNC(=O)/C(C#N)=C/c1ccc(-c2nc3ccccc3s2)o1	MC4R ag barr 38 | MC4R barr ag inactive | MOR DOR agonist inactive
O=S(=O)(c1ccc2nc(-c3ccccc3)[nH]c2c1)N1CCN(c2ccc(Cl)cc2)CC1	MC4R ag barr 11 | MC4R barr ag inactive | MOR DOR agonist inactive
O=c1[nH]c2ccc(S(=O)(=O)N3CCCC3)cc2o1	none (no result: NTR1 ag, MC4R antagonist, Granule exo inh, MC4R ag barr, A1 inh)
O=C(c1ccc(NS(=O)(=O)c2ccc3c(c2)OCCO3)cc1)N1CCCCC1	none
CCCC1CCC2(CC1)CCC2OC(=S)Nc1ccc(N(C)C)cc1 (stereo not given)	none (no result: NTR1 ag, MC4R antagonist, Granule exo inh, MC4R ag barr, A1 inh)
C[C@@H]1CN([C@H](C)CO)C(=O)c2cc(Br)cnc2O[C@H]1CN(C)C(=O)c1ccc(F)cc1	none (no result: NTR1 ag, MC4R antagonist, Granule exo inh, MC4R ag barr, A1 inh)
CCC1=NN(C(=O)CCc2ccccc2)C(O)(C(F)(F)F)C1 (stereo not given)	none
CN1C(=O)/C(=C/c2ccc(OCc3ccc(F)cc3)cc2)NC1=S	MC4R ag barr 20 | MC4R barr ag inactive | MOR DOR agonist inactive
c1ccc(-n2c(SCc3cccc4ccccc34)nnc2-c2ccncc2)cc1	none (no result: NTR1 ag, MC4R antagonist, Granule exo inh, MC4R ag barr, A1 inh)
CN1C(=O)/C(=C/c2ccc(OCc3ccccc3F)cc2)NC1=S	MC4R ag barr 20 | MC4R barr ag inactive | MOR DOR agonist inactive
O=C(COc1cc(Cl)ccc1Cl)Nc1ccc2[nH]c(=O)[nH]c2c1	MC4R ag barr 12 | MC4R barr ag inactive | MOR DOR agonist inactive
CCC(C)Sc1nc2c(cnn2-c2ccccc2)c(=O)[nH]1 (stereo not given)	MC4R ag barr 11 | MC4R barr ag inactive | MOR DOR agonist inactive
N#C/C(=C\c1ccc(-c2nc3ccccc3s2)o1)C(N)=O	MC4R ag barr 21 | MC4R barr ag inactive | MOR DOR agonist inactive
O=C(COC(=O)c1ccccc1Nc1cccc(C(F)(F)F)c1)NCc1ccco1	MC4R ag barr 13 | MC4R barr ag inactive | MOR DOR agonist inactive
COc1ccc(Cn2c(C)c(C)c(C#N)c2NC(=O)Nc2ccc(Cl)cc2)cc1	MC4R ag barr 13 | MC4R barr ag inactive | MOR DOR agonist inactive
C/C(=C\C=C(C#N)C#N)c1cc(C#N)c(N)o1	MC4R ag barr 14 (no result: A1 inh) | MC4R barr ag 57 | MOR DOR agonist 20
Cc1c(C(=O)Oc2ccc(-c3cnc4ccccc4n3)cc2)cccc1[N+](=O)[O-]	none
Cc1onc(-c2ccccc2Cl)c1C(=O)Nc1cccc2cccnc12	none
NC(Cc1ccc(C(F)(F)F)cc1)c1csc(Nc2nccc(C(F)(F)F)n2)n1 (stereo not given)	MC4R ag barr 15 (no result: NTR1 ag, A1 inh) | MC4R barr ag 17 | MOR DOR agonist inactive
COc1ccc(C(=O)COC(=O)c2c(-c3ccccc3)noc2C)c(OC)c1	MC4R ag barr 14 | MC4R barr ag inactive | MOR DOR agonist inactive
COc1ccc(NC(=O)c2cccc3c(Br)cccc23)cc1	MC4R ag barr 12 | MC4R barr ag inactive | MOR DOR agonist inactive
CC(=O)c1cccc(NC(=O)c2noc3c2CCc2ccccc2-3)c1	MC4R ag barr 16 | MC4R barr ag 9.7 | MOR DOR agonist inactive
COc1cccc(Nc2nnc(SCN3C(=O)c4ccccc4C3=O)s2)c1	MC4R ag barr 14 | MC4R barr ag inactive | MOR DOR agonist inactive
CCCOc1ccc(F)cc1-c1cc(C(=O)Nc2ccc(C(C)C)cc2)[nH]n1	MC4R ag barr 21 (no result: NTR1 ag, A1 inh) | MC4R barr ag inactive | MOR DOR agonist inactive
O=C(COC(=O)c1ccccc1Nc1ccccc1)NCc1ccccc1Cl	MC4R ag barr 16 | MC4R barr ag 10 | MOR DOR agonist inactive
COC(=O)[C@]12C[C@H](CC(=O)NCc3ccc(C)o3)C(=O)N(CCC3=CCCCC3)C1=C[C@H](C1CCCC1)O[C@@H]2C	none (no result: NTR1 ag, MC4R antagonist, Granule exo inh, MC4R ag barr, A1 inh)
Cc1cc(NC(=O)CSc2nc(-c3ccc(Cl)cc3)cs2)no1	MC4R ag barr 18 | MC4R barr ag inactive | MOR DOR agonist inactive
CC(C)c1ccc2[nH]c(O)c(N=NC(=O)c3cccc(S(=O)(=O)Nc4cccc(Cl)c4)c3)c2c1	A1 inh inconclusive
COC(=O)CNc1n[nH]c(=S)[nH]c1=O	none
